4 compounds from ChEMBL document CHEMBL4017535 (J Med Chem, 2017) can be followed below.

Data set [1] relates to Mus musculus. As to the kind of experiment: Unbound AUC in mouse at 10 mg/kg, po. Type of data set: ADME, organism-based. The following applies: in vivo. In outline:
(§1)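 Mouse PK: 3 mg/kg IV and 10 mg/kg PO. Clearance is expressed unbound, Cl_p,u in L/hr/kg. AUC is unbound, in µM*hr. FaFg is computed as F/(1-Clp/Qh), with mouse liver blood flow Qh 5.2 L/hr/kg. Unbound plasma fraction was measured separately.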

Data set [2] concerns the target T1, Bromodomain-containing protein 4 (Homo sapiens, UniProt O60885). The data set can be described thus: Inhibition of BRD4 in human H1299 cells assessed as decrease in HPV LCR-E2-EP400-mediated transcriptional repression after 24 hrs by Bright-Glo luciferase reporter gene assay. Type of data set: cell-based. (A reporter such as luciferase makes a cellular process visible.)

A short description of data set [3]: Permeability in MDCK cells. Type of data set: ADME, cell-based, Canis lupus familiaris. The following applies: dog, read-out: permeability.
A short description of data set [4]: Fraction unbound in mouse plasma at 1 uM after 4 hrs by LC-MS/MS method. Type of data set: ADME, cell-free.
For data set [5], the system named is Rattus norvegicus. The data set can be described thus: Oral absorption in rat at 1 mg/kg. Type of data set: ADME, organism-based. The following applies: in vivo. In outline:
(§2)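 Oral absorption is expressed as FaFg, calculated as F/(1-Clp/Qh). Liver blood flow (Qh) was 5.2 L/hr/kg for mouse and 3.8 L/hr/kg for rat. Mouse dosing was 3 mg/kg IV and 10 mg/kg PO; rat dosing was 1 mg/kg IV and PO.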

The subject of data set [6] is Mus musculus. As to the kind of experiment: Plasma unbound clearance in mouse at 3 mg/kg, iv. Type of data set: ADME, organism-based. The following applies: in vivo. In outline: as §1
The subject of data set [7] is Rattus norvegicus. The data set can be described thus: Unbound AUC in rat at 1 mg/kg, po. The following applies: in vivo.
Data set [8] deals with Liver. As to the kind of experiment: Unbound intrinsic clearance in rat liver microsomes at 10 uM preincubated for 5 mins followed by NADPH addition measured after 60 mins by HPLC-UV-MS analysis. Type of data set: ADME, microsome. Particulars: 1 h. For orientation: Liver microsomes are vesicles of endoplasmic reticulum, rich in cytochrome P450 enzymes.
In data set [9] the test system is Liver. As to the kind of experiment: Unbound intrinsic clearance in mouse liver microsomes. Type of data set: ADME, microsome. In outline: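 Liver microsome stability is expressed as unbound intrinsic clearance, Cl_int,u, in L/hr/kg. Dextromethorphan served as the in-house low-clearance reference control and verapamil as the high-clearance reference control.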

The test system of data set [10] is Rattus norvegicus. As to the kind of experiment: Plasma unbound clearance in rat at 1 mg/kg, iv. Type of data set: ADME, organism-based. The following applies: in vivo. In outline: (§3)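 In rats, 1 mg/kg was given by both IV and PO routes. IV clearance is unbound (Cl_p,u, L/hr/kg). FaFg is taken as F/(1-Clp/Qh), using rat Qh 3.8 L/hr/kg. Unbound plasma fraction was determined in rat plasma.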

Data set [11] can be described thus: Oral bioavailability in mouse at 10 mg/kg. Type of data set: ADME, organism-based. Particulars: in vivo. In outline:
as §1

For data set [12], the target named is T1, Bromodomain-containing protein 4. The data set can be described thus: Binding affinity to human N-terminal His6-tagged BRD4 BD1-BD2 (K57 to K550 residues) after 1 hr using alexa-647 conjugated probe by TR-FRET assay. (Time-resolved FRET reads energy transfer from a long-lived donor to a nearby acceptor.)
In another data set the test system is MX1. The data set can be described thus: Antiproliferative activity against human MX1 cells after 72 hrs by Cell Titer Glo assay. Type of data set: functional, cell-based. Particulars: MX1, 72 h.
Data set [13] is described as follows: Fraction unbound in rat plasma at 1 uM after 4 hrs by LC-MS/MS method. Type of data set: ADME, cell-free.
In data set [14] the test system is Liver. The data set can be described thus: Unbound intrinsic clearance in human liver microsomes at 10 uM preincubated for 5 mins followed by NADPH addition measured after 60 mins by HPLC-UV-MS analysis. Type of data set: ADME, microsome. The following applies: 1 h.
For data set [15], the system named is Mus musculus. As to the kind of experiment: Oral absorption in mouse at 10 mg/kg. Type of data set: ADME, organism-based. The following applies: in vivo. In outline: as §2
The nature of data set [16]: Oral bioavailability in rat at 1 mg/kg. Type of data set: ADME, organism-based. Particulars: in vivo. In outline: as §3
Data set [17] can be described thus: Toxicity in iv dosed NOD.SCID mouse xenografted with gamma-irradiated human Kasumi-1 cells administered as […] for every 7 days. Type of data set: organism-based. Particulars: in vivo. In outline:
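Kasumi-1 AML xenograft in mice; dosing intravenous once every 7 days at 8 mg/kg.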

In data set [18] the test system is Mus musculus. The data set can be described thus: Toxicity in NOD.SCID mouse assessed as maximum mean body weight loss at 8 mg/kg, iv qd for every 7 days (reference value: 9%). Particulars: in vivo, 168 h. Type of data set: organism-based.

By EC50 is commonly meant the concentration needed to bring the measured effect to its halfway point. In general, fraction unbound refers to free concentration divided by total concentration. Low readings indicate extensive binding, high ones weak binding. Usually bioavailability stands for the share of a dose that reaches the circulation, judged against a reference dose that is usually intravenous. A word on the Ki: it is a dissociation constant, usually derived from enzyme kinetics or from competition with a known ligand. `Cn1cc(-c2cc(NS(C)(=O)=O)ccc2Oc2ccc(F)cc2F)c2cc[nH]c2c1=O`: the fAUC in the data set with Mus musculus [1] was 1.3 µM·h; in the data set on Rattus norvegicus [7], 0.19 µM·h. The EC50 in data set [2] is 21 nM; with MX1, 29 nM. The Papp in [3] worked out at 17 ×10⁻⁶ cm/s. For the same compound, the fraction unbound at 4 h, 1 µM in data set [4] amounted to 0.033; in data set [13] it was 0.036. The FaFg in the data set on Rattus norvegicus [5] is given as 0.52; in the data set with Mus musculus [15], 0.7. Moreover, the clearance in the data set on Mus musculus [6] is 167 mL/min/kg; with Rattus norvegicus [10], 417 mL/min/kg. Also, the figures for the CL free with Liver [8], in the data set with Liver [9] and in the data set on Liver [14] were under 65 mL/min/kg, 283 mL/min/kg and 155 mL/min/kg, respectively. The bioavailability in data set [11] turned out to be 65%; in data set [16] it was 40%. For the same compound, the Ki in data set [12] came to 4.5 nM.

With `Nc1ncn([C@@H]2O[C@H](CO)[C@@H](O)[C@H]2O)c(=O)n1` [AZACITIDINE], in data set [17], the MTD at 168 h is 8 mg/kg. Moreover, the Activity in the data set on Mus musculus [18] is on record as 1%.

For the compound `Cn1cc(-c2cc(NS(C)(=O)=O)ccc2Oc2ccccc2)c2cc[nH]c2c1=O`, the results for the fAUC in the data set with Mus musculus [1] and in the data set with Rattus norvegicus [7] were 0.34 µM·h and 0.016 µM·h, respectively. For the same compound, the concentration for a half-maximal effect (EC50) in data set [2] amounted to 11 nM; in the data set with MX1 it was 16 nM. The Papp in [3] came out at 12 ×10⁻⁶ cm/s. Besides, the fraction unbound at 4 h, 1 µM in [4] was found to be 0.039; in data set [13] it was 0.034. Besides, the FaFg was 0.32 with Rattus norvegicus [5] and 0.77 with Mus musculus [15]. The clearance in the data set on Mus musculus [6] was 650 mL/min/kg; with Rattus norvegicus [10], 1230 mL/min/kg. Further, the CL free in the data set on Liver [8] was 2000 mL/min/kg; in the data set on Liver [9] it was 300 mL/min/kg; in the data set on Liver [14], 83.3 mL/min/kg. Besides, the values for the bioavailability in data set [11] and in [16] were 55% and 10%, respectively. The same compound displayed a Ki in data set [12] of 2.4 nM.

Consider `CCNC(=O)c1ccc(Oc2ccccc2)c(-c2cn(C)c(=O)c3[nH]ccc23)c1`, for which the results for the concentration giving a half-maximal response (EC50) (in data set [2]; in the data set on MX1) were 70 nM and 130 nM, respectively. For the same compound, the Papp in data set [3] stood at 30 ×10⁻⁶ cm/s. Further, the CL free was 4000 mL/min/kg in the data set on Liver [8], 717 mL/min/kg in the data set on Liver [9] and 68.3 mL/min/kg with Liver [14]. Also, the inhibition constant Ki in data set [12] came out at 32 nM.
